pEC50: −log10 of the molar value.

For assay [1], the system named is HFF. The experiment in a line: Cytotoxicity against HFF cell line by neutral red toxicity assay. The assay is classed as functional. The following applies: Homo sapiens. The method, boiled down: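 Confluent uninfected HFF monolayers exposed to various drug concentrations for 7 days at 37 °C. Viability read by neutral red uptake. CC50 is the concentration reducing neutral red uptake by 50%.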

Assay [2] concerns Cowpox virus. The assay can be described thus: Antiviral activity against cowpox virus Brighton measured as cytopathogenicity in HFF cells. The assay is classed as functional, organism-based. For orientation: Cytopathic effects are the visible damage that an infection or toxin causes in cultured cells.
The test system of assay [3] is Cowpox virus. The assay can be described thus: Antiviral activity against cowpox virus Brighton by plaque reduction in HFF cells. The assay is classed as functional, organism-based.
In assay [4] the test system is Vaccinia virus. The assay can be described thus: Antiviral activity against vaccinia virus Copenhagen assessed as plaque reduction in HFF cells. The following applies: Orthopoxvirus vaccinia. The assay is classed as functional, organism-based.

In assay [1], `O=c1[nH]c(=O)n(C2CC(O)[C@@H](CO)O2)cc1C1OCCO1` (single isomer, unassigned) yielded a CC50 greater than 300 µM. In addition, in assay [2], the negative-log EC50 (pEC50) was less than 3.52.

In assay [1], `CC(=O)OC[C@H]1OC(n2cc(C3OCCO3)c(=O)[nH]c2=O)C[C@@H]1OC(C)=O` (stereo not given in full) gave a CC50 greater than 300 µM. The same compound gave a negative logarithm of the EC50 (pEC50) in assay [2] of less than 3.52.

In assay [1], `COC(OC)c1cn(C2C[C@H](OC(C)=O)[C@@H](COC(C)=O)O2)c(=O)[nH]c1=O` (stereo not given in full) registered a half-maximal cytotoxic concentration (CC50) greater than 300 µM. The negative-log EC50 (pEC50) in assay [2] was less than 3.52.

Take `O=c1[nH]c(=O)n(C2CC(O)[C@@H](CO)O2)cc1C1OCCCO1` (single isomer, unassigned): the 50% cytotoxic concentration (CC50) in assay [1] was greater than 300 µM. The negative logarithm of the EC50 (pEC50) in assay [2] was less than 3.52.

Take `CC(=O)OC[C@H]1OC(n2cc(C3OCCCO3)c(=O)[nH]c2=O)C[C@@H]1OC(C)=O` (stereo not given in full): the CC50 in assay [1] is greater than 300 µM. The same compound gave a pEC50 in assay [2] of less than 3.52.

`O=Cc1cn([C@H]2C[C@H](O)[C@@H](CO)O2)c(=O)[nH]c1=O` came in with a cytotoxic concentration (CC50) in assay [1] greater than 300 µM. In assay [2], this compound had a pEC50 of less than 3.52.

The compound `CC(=O)OC[C@H]1OC(n2cc(C=O)c(=O)[nH]c2=O)C[C@@H]1OC(C)=O` (stereo not given in full) came in with a cytotoxic concentration (CC50) in assay [1] greater than 300 µM. Besides, in assay [2], the negative-log EC50 (pEC50) was less than 3.52.

As for `COC(OC)c1cn(C2C[C@H](O)[C@@H](CO)O2)c(=O)[nH]c1=O` (stereo not given in full), the negative logarithm of the EC50 (pEC50) in assay [3] is 5.13; in assay [4] it was 5.05; in assay [2], 4.93. The same compound registered a 50% cytotoxic concentration (CC50) in assay [1] greater than 300 µM.

In the case of `Nc1ccn(C[C@@H](CO)OCP(=O)(O)O)c(=O)n1` [CIDOFOVIR], the pEC50 is 5.05 in assay [3], 5.05 in assay [4] and 5.08 in assay [2]. The CC50 in assay [1] is greater than 300 µM.

Compound `CCOC(OCC)c1cn(C2C[C@H](O)[C@@H](CO)O2)c(=O)[nH]c1=O` (stereo not given in full) showed a CC50 in assay [1] greater than 300 µM. Further, in assay [2], the negative logarithm of the EC50 (pEC50) was less than 4.22.

In the case of `COC(OC)c1cnc(O)nc1O`, the CC50 in assay [1] is greater than 300 µM. The compound also showed a pEC50 in assay [2] of less than 3.52.

Regarding `CCOC(OCC)c1cn(C2C[C@H](OC(C)=O)[C@@H](COC(C)=O)O2)c(=O)[nH]c1=O` (stereo not given in full), the negative logarithm of the EC50 (pEC50) in assay [3] is 4.59; in assay [4], 4.10; in assay [2], 4.28. In addition, the CC50 in assay [1] is greater than 300 µM.

As a reminder, the CC50 is the concentration giving 50% cytotoxicity. In general, pEC50 refers to the negative decadic logarithm of the EC50, by convention in mol/L.

For the origin of these results see ChEMBL document CHEMBL1148520, “5-(Dimethoxymethyl)-2'-deoxyuridine: a novel gem diether nucleoside with anti-orthopoxvirus activity” (J Med Chem, 2006).
